Consider 27 compounds from ChEMBL document CHEMBL2040839, “Novel cinnamic acid/4-aminoquinoline conjugates bearing non-proteinogenic amino acids: towards the development of potential dual action antimalarials” (Eur J Med Chem, 2012).

The test system of one experiment is Plasmodium falciparum. The experiment in a line: Antiplasmodial activity against chloroquine-resistant blood-stage Plasmodium falciparum W2 after 48 hrs by flow cytometric analysis. Format: functional, organism-based. Particulars: W2, 48 h. Summed up: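 Synchronized ring-stage W2 parasites cultured 48 h with multiple compound concentrations (from 1000× DMSO stocks) in RPMI 1640 with 10% human serum or 0.5% Albumax. Cells then fixed in 1% formaldehyde/PBS pH 7.4 for 48 h at room temperature and stained with YOYO-1 (1 nM) in 0.1% Triton X-100. Parasitemia read by flow cytometry. IC50 taken from percent-of-control parasitemia curves, R2 >0.95.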
A general note: Flow cytometry measures light scatter and fluorescence of single cells or particles in a stream.

A further experiment deals with Heme. The experiment in a line: Inhibition of heme polymerization at 1 mM after 48 hrs by spectrophotometry relative to chloroquine. The procedure, abridged: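 Hemin chloride in DMSO (5.2 mg/mL) mixed with compound in DMSO (0.1–1 mM), in triplicate; water or DMSO as negative control, 1 mM CQ as positive. β-hematin formation started with 0.2 M acetate buffer pH 4.4, then 48 h at 37 °C. Pellet washed with DMSO, dissolved in 0.2 M NaOH, diluted 1:6 in 0.1 M NaOH, read at 405 nm.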

Experiment [1] in a line: Inhibition of Plasmodium falciparum falcipain 3 using substrate benzoxycarbonyl-Leu-Arg-7-amino-4-methyl-coumarin preincubated for 30 mins before substrate addition by fluorescence assay. The procedure, abridged:
(§1)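 Recombinant enzyme (1 nM) incubated with inhibitor at varied concentrations (from 10 mM DMSO stocks) in 100 mM sodium acetate pH 5.5, 10 mM DTT, 30 min at room temperature. Substrate then added at 25 μM final. Fluorescence monitored continuously for 30 min at room temperature; IC50 from curve fitting. FP3 tested only for compounds with FP2 IC50 < 50 μM.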

Experiment [2] is described as follows: Inhibition of Plasmodium falciparum falcipain 2 using substrate benzoxycarbonyl-Leu-Arg-7-amino-4-methyl-coumarin preincubated for 30 mins before substrate addition by fluorescence assay. Summed up: as §1

`CC(C)C[C@@H](NC(=O)/C=C/c1ccc(Br)cc1)C(=O)N[C@H](CCc1ccccc1)C(=O)Nc1ccnc2cc(Cl)ccc12`: the values for the IC50 (in the experiment on Plasmodium falciparum; in experiment [1]; in experiment [2]) were 2.55 µM, over 50 µM and 48.3 µM, respectively. The inhibition in the experiment with Heme is under 50%.
Turning to `COc1ccc(/C=C/C(=O)Nc2ccnc3cc(Cl)ccc23)cc1`, the IC50 in the experiment with Plasmodium falciparum was over 10 µM; in experiment [2] it was over 50 µM. In the experiment with Heme, this compound displayed an inhibition of under 50%.
Regarding `O=C(/C=C/c1ccc(Cl)cc1)Nc1ccnc2cc(Cl)ccc12`, the values for the IC50 (with Plasmodium falciparum; in experiment [1]; in experiment [2]) were over 10 µM, over 50 µM and 41.3 µM, respectively. This compound also yielded an inhibition in the experiment on Heme of under 50%.
In the same order, the values of `O=C(/C=C/c1ccc(Br)cc1)Nc1ccnc2cc(Cl)ccc12` are over 10 µM, over 50 µM, 33.1 µM and under 50%.
For the compound `O=C(/C=C/c1ccccc1[N+](=O)[O-])Nc1ccnc2cc(Cl)ccc12`, the IC50 was over 10 µM in the experiment on Plasmodium falciparum, over 50 µM in experiment [1] and 23.6 µM in experiment [2]. The compound also yielded an inhibition with Heme of under 50%.
As to `COc1ccc(/C=C/C(=O)N[C@H](CC(C)C)C(=O)N[C@H](CCc2ccccc2)C(=O)Nc2ccnc3cc(Cl)ccc23)cc1`, the IC50 in the experiment with Plasmodium falciparum is 10.8 µM; in experiment [2] it was over 50 µM. Also, the inhibition in the experiment with Heme is 50%.
In the same order, the values of `CC(C)c1ccc(/C=C/C(=O)Nc2ccnc3cc(Cl)ccc23)cc1` are over 10 µM, over 50 µM and under 50%.
The corresponding values for `CC(C)C[C@@H](NC(=O)/C=C/c1ccccc1[N+](=O)[O-])C(=O)N[C@H](CCc1ccccc1)C(=O)Nc1ccnc2cc(Cl)ccc12` are 1.66 µM, over 50 µM and 50%.
Consider `CC(C)C[C@@H](NC(=O)/C=C/c1ccc(C(C)C)cc1)C(=O)N[C@H](CCc1ccccc1)C(=O)Nc1ccnc2cc(Cl)ccc12`, for which the IC50 is 0.83 µM in the experiment on Plasmodium falciparum and over 50 µM in experiment [2]. Besides, the inhibition with Heme is under 50%.
In the same order, the values of `CC(C)C[C@@H](NC(=O)/C=C/c1ccc(Cl)cc1)C(=O)N[C@H](CCc1ccccc1)C(=O)Nc1ccnc2cc(Cl)ccc12` are 2.89 µM, over 50 µM and under 50%.
As for `CC(C)C[C@@H](NC(=O)/C=C/c1cccc([N+](=O)[O-])c1)C(=O)N[C@H](CCc1ccccc1)C(=O)Nc1ccnc2cc(Cl)ccc12`, the IC50 in the experiment on Plasmodium falciparum is 2.1 µM; in experiment [1] it was over 50 µM; in experiment [2], 28.1 µM. Besides, in the experiment on Heme, the inhibition is under 50%.
`CC(C)C[C@H](NC(=O)[C@H]1O[C@@H]1C(=O)O)C(=O)NCCCCN=C(N)N` [E-64]: the IC50 in experiment [2] was 0.0246 µM. That is a double-digit nanomolar value.
In the case of `CC(C)C[C@@H](NC(=O)/C=C/c1ccc(N)cc1)C(=O)N[C@H](CCc1ccccc1)C(=O)Nc1ccnc2cc(Cl)ccc12`, the IC50 with Plasmodium falciparum is 3.28 µM; in experiment [1], over 50 µM; in experiment [2], 20.3 µM. In the experiment on Heme, this compound returned an inhibition of over 75%.
Take `O=C(/C=C/c1cccc(F)c1)Nc1ccnc2cc(Cl)ccc12`: the IC50 with Plasmodium falciparum is over 10 µM; in experiment [2], over 50 µM. The same compound showed an inhibition with Heme of under 50%.
In the same order, the values of `O=C(/C=C/c1ccc([N+](=O)[O-])cc1)Nc1ccnc2cc(Cl)ccc12` are over 10 µM, over 50 µM and under 50%.
Turning to `CC(C)C[C@@H](NC(=O)/C=C/c1ccc(F)cc1)C(=O)N[C@H](CCc1ccccc1)C(=O)Nc1ccnc2cc(Cl)ccc12`, the IC50 in the experiment with Plasmodium falciparum stood at 4.67 µM; in experiment [2], 50 µM. The inhibition with Heme is under 50%.
In the same order, the values of `CC(C)C[C@@H](NC(=O)/C=C/c1ccc([N+](=O)[O-])cc1)C(=O)N[C@H](CCc1ccccc1)C(=O)Nc1ccnc2cc(Cl)ccc12` are 1.23 µM, over 50 µM and over 75%.
The compound `CCN(CC)CCCC(C)Nc1ccnc2cc(Cl)ccc12` (centres undefined) came in with an inhibition with Heme of over 75%.
As for `O=C(/C=C/c1ccccc1)Nc1ccnc2cc(Cl)ccc12`, the figures for the IC50 (with Plasmodium falciparum; in experiment [2]) were over 10 µM and over 50 µM, respectively. In the experiment with Heme, this compound displayed an inhibition of under 50%.
Regarding `Cc1ccc(/C=C/C(=O)N[C@H](CC(C)C)C(=O)N[C@H](CCc2ccccc2)C(=O)Nc2ccnc3cc(Cl)ccc23)cc1`, the IC50 in the experiment on Plasmodium falciparum was 1.96 µM; in experiment [2], over 50 µM. For the same compound, the inhibition in the experiment with Heme was over 75%.
On to `O=C(/C=C/c1cccc([N+](=O)[O-])c1)Nc1ccnc2cc(Cl)ccc12`, for which the IC50 in the experiment with Plasmodium falciparum is over 10 µM; in experiment [1], over 50 µM; in experiment [2], 14.2 µM. Besides, the inhibition in the experiment with Heme was under 50%.
Turning to `O=C(/C=C/c1ccc(F)cc1)Nc1ccnc2cc(Cl)ccc12`, the results for the IC50 (in the experiment with Plasmodium falciparum; in experiment [2]) were over 10 µM and over 50 µM, respectively. The same compound showed an inhibition in the experiment with Heme of under 50%.
In turn, `C[C@@H]1CC[C@H]2[C@@H](C)C(=O)O[C@@H]3O[C@@]4(C)CC[C@@H]1[C@]32OO4` [ARTEMISININ] showed an IC50 in the experiment with Plasmodium falciparum of 0.00876 µM.
Regarding `Cc1ccc(/C=C/C(=O)Nc2ccnc3cc(Cl)ccc23)cc1`, the IC50 was over 10 µM with Plasmodium falciparum, over 50 µM in experiment [1] and 28.5 µM in experiment [2]. In the experiment with Heme, this compound displayed an inhibition of under 50%.
As for `CC(C)C[C@@H](NC(=O)/C=C/c1ccccc1)C(=O)N[C@H](CCc1ccccc1)C(=O)Nc1ccnc2cc(Cl)ccc12`, the IC50 in the experiment on Plasmodium falciparum was 4.89 µM; in experiment [1], over 50 µM; in experiment [2], 19.6 µM. In addition, in the experiment on Heme, the inhibition was under 50%.
In the same order, the values of `CC(C)C[C@@H](NC(=O)/C=C/c1cccc(F)c1)C(=O)N[C@H](CCc1ccccc1)C(=O)Nc1ccnc2cc(Cl)ccc12` are 5.43 µM, over 50 µM, 23.1 µM and under 50%.
Turning to `CC(C)C[C@H](NC(=O)/C=C/c1ccccc1)C(=O)N[C@@H](CCc1ccccc1)C(=O)Nc1ccnc2cc(Cl)ccc12`, the IC50 was 8 µM in the experiment on Plasmodium falciparum and 50 µM in experiment [2].

A word on the IC50: it is the point on the concentration scale where inhibition reaches its midpoint. A word on the inhibition: it is the drop in the measured response relative to a control, in per cent.
